In ChEMBL document CHEMBL3576833, “Design and Synthesis of Acetylenyl Benzamide Derivatives as Novel Glucokinase Activators for the Treatment of T2DM” (ACS Med Chem Lett, 2015):
In brackets after ≈: the same amount, converted by molar mass.

Legend:
Hexokinase-4 = biological target: T1, Hexokinase-4 (Homo sapiens, UniProt P35557); assay: Activation of recombinant human pancreatic glucokinase using 10 mM glucose as substrate by G6PDH coupled assay
T1 sequence (P35557 whole entry): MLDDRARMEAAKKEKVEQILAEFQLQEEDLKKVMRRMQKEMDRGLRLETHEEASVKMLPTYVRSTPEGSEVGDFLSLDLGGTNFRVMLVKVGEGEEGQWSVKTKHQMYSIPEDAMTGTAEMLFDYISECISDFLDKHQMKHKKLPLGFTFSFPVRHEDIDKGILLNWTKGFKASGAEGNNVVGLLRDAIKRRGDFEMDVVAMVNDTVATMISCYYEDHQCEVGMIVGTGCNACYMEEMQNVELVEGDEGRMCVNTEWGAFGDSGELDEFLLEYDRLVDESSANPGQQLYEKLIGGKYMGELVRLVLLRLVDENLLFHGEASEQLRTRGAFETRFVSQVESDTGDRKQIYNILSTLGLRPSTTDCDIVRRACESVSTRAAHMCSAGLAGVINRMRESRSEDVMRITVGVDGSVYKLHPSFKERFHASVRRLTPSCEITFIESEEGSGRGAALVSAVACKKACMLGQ
Summary of the method: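 Recombinant human pancreatic glucokinase, with glucose at 10 mM. Activity was read as the increase in GK enzyme activity. EC50, Vmax and S0.5 were derived from this. Values are means of triplicate runs.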

Mus musculus [1] = assay: Antidiabetic activity in C57BL/6 mouse assessed as reduction of blood glucose AUC at 50 mg/kg, po administered 30 mins prior to glucose challenge measured over 180 mins by OGTT relative to vehicle-treated control; format: functional; parameters: scale not given: the % may be the effect or the level left
Summary of the method: (§1)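 Oral glucose tolerance test in C57BL/6J mice with oral dosing. Blood glucose was followed after the glucose challenge, and the result was expressed as the % reduction in blood glucose AUC.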

Mus musculus [2] = assay: Antidiabetic activity in C57BL/6 mouse assessed as reduction of blood glucose AUC at 30 mg/kg, po administered 30 mins prior to glucose challenge measured over 180 mins by OGTT relative to vehicle-treated control; format: functional; parameters: scale not given: the % may be the effect or the level left; summary of the method: as §1
Mus musculus [3] = assay: Antidiabetic activity in C57BL/6J mouse assessed as blood glucose level at 30 mg/kg, po after 60 mins by fasted glucose tolerance test; format: functional
Summary of the method: (§2)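 Fasted glucose tolerance test in C57BL/6J mice. Animals were fasted and dosed orally, with no glucose challenge. Blood glucose was measured at 60 min.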

Mus musculus [4] = assay: Toxicity in C57BL/6J mouse assessed as hypoglycemic effect at 30 mg/kg, po after 60 mins; format: organism-based; conditions: in vivo, 1 h; summary of the method: as §2
[5] = Clearance in ICR mouse at 3 mg/kg, iv and 10 mg/kg, po; format: ADME, organism-based; conditions: in vivo
[6] = Volume of distribution at steady state in ICR mouse at 3 mg/kg, iv and 10 mg/kg, po; format: ADME, organism-based; conditions: in vivo, read-out: Vdss
[7] = Elimination half life in ICR mouse at 3 mg/kg, iv and 10 mg/kg, po; format: ADME, organism-based; conditions: in vivo, read-out: beta t1/2 (converted)
[8] = Oral bioavailability in ICR mouse at 10 mg/kg; format: ADME, organism-based; conditions: in vivo
[9] = Solubility of the compound at pH 7.4; format: physicochemical; conditions: buffer
[10] = Apparent permeability of the compound by PAMPA; format: physicochemical

Structure (SMILES) | EC50 (Hexokinase-4) [nM] | Activity (Mus musculus [1]) [%] | further results
COCC#Cc1cc(O[C@@H](C)COC)cc(C(=O)Nc2ccn(C)n2)c1 | 1870 | – | –
COC[C@H](C)Oc1cc(C#CCOC2CCCCO2)cc(C(=O)Nc2ccn(C)n2)c1 (stereo not given in full) | 6 | 44.7 | –
COC[C@H](C)Oc1cc(C#CCN(C)C)cc(C(=O)Nc2ccn(C)n2)c1 | 7700 | – | –
COC[C@H](C)Oc1cc(C#CCNc2ncccn2)cc(C(=O)Nc2ccn(C)n2)c1 | 301 | – | –
COC[C@H](C)Oc1cc(C#Cc2ccccc2OC)cc(C(=O)Nc2ccn(C)n2)c1 | 21 | – | Activity (Mus musculus [2]): 49.1%
COC[C@H](C)Oc1cc(C#Cc2ccc3[nH]ccc3c2)cc(C(=O)Nc2ccn(C)n2)c1 | 12 | – | –
COC[C@H](C)Oc1cc(C#Cc2ccc3c(c2)OCO3)cc(C(=O)Nc2ccn(C)n2)c1 | 30 | – | –
COC[C@H](C)Oc1cc(C#Cc2ccc(N)cc2)cc(C(=O)Nc2ccn(C)n2)c1 | 34 | 53.5 | –
COC[C@H](C)Oc1cc(C#Cc2cccc(N)c2)cc(C(=O)Nc2ccn(C)n2)c1 | 27 | 52.1 | Activity (Mus musculus [2]): 47.4%; Activity (Mus musculus [3]): >55 mg/dL; Activity (Mus musculus [4]): Non-toxic; clearance [5]: 43.2 mL/min/kg; Vd [6]: 1.44 L/kg; half-life [7]: 1.1 h; bioavailability [8]: 49%; solubility [9]: 22.2 µM (≈ 8.98 µg/mL); Papp [10]: 3.43 ×10⁻⁶ cm/s
COC[C@H](C)Oc1cc(C#Cc2cccc(O)c2)cc(C(=O)Nc2ccn(C)n2)c1 | 39 | – | –
COC[C@H](C)Oc1cc(C#Cc2cccc(N(C)C)c2)cc(C(=O)Nc2ccn(C)n2)c1 | 37 | 43.7 | –
CCN(CC)c1cccc(C#Cc2cc(O[C@@H](C)COC)cc(C(=O)Nc3ccn(C)n3)c2)c1 | 163 | – | –
COC[C@H](C)Oc1cc(C#Cc2cccc(NCCN(C)C)c2)cc(C(=O)Nc2ccn(C)n2)c1 | 6 | – | Activity (Mus musculus [2]): 56%
COC[C@H](C)Oc1cc(C#Cc2cccc(NCCN3CCCC3)c2)cc(C(=O)Nc2ccn(C)n2)c1 | 6 | 51.4 | –
COC[C@H](C)Oc1cc(C#Cc2cccc(NCCN3CCCCC3)c2)cc(C(=O)Nc2ccn(C)n2)c1 | 6 | 54 | –
COC[C@H](C)Oc1cc(C#Cc2cccc(NCCN3CCOCC3)c2)cc(C(=O)Nc2ccn(C)n2)c1 | 20 | 47.9 | –
COCCNc1cccc(C#Cc2cc(O[C@@H](C)COC)cc(C(=O)Nc3ccn(C)n3)c2)c1 | 39 | – | Activity (Mus musculus [2]): 41%
COC[C@H](C)Oc1cc(C#Cc2cccc(NCCn3ccnc3C)c2)cc(C(=O)Nc2ccn(C)n2)c1 | 9 | – | –
COC[C@H](C)Oc1cc(C#Cc2cccc(OC(C)C)c2)cc(C(=O)Nc2ccn(C)n2)c1 | 53 | – | –
COC[C@H](C)Oc1cc(C#Cc2cccc(OCC#N)c2)cc(C(=O)Nc2ccn(C)n2)c1 | 46 | – | –
COC[C@H](C)Oc1cc(C#Cc2cccc(OCCN3CCCC3)c2)cc(C(=O)Nc2ccn(C)n2)c1 | 6 | 51.6 | –
COC[C@H](C)Oc1cc(C#Cc2cccc(OCCN3CCCCC3)c2)cc(C(=O)Nc2ccn(C)n2)c1 | 7 | 46 | –
COC[C@H](C)Oc1cc(C#Cc2cccc(OCCN3CCOCC3)c2)cc(C(=O)Nc2ccn(C)n2)c1 | 16 | – | –
N[C@@H](CC(=O)N1CCn2c(nnc2C(F)(F)F)C1)Cc1cc(F)c(F)cc1F [SITAGLIPTIN] | – | – | Activity (Mus musculus [2]): 22.6%
